Measured values from publication PMC6146057 (ACS chemical neuroscience, 2018).
Substitutions are numbered along the chain they refer to. Read-outs that look alike come from different tables or passages of the source. One block for each compound: values may come before it.

What was measured:
[1] = tested on: layer V medial prefrontal cortex fEPSPs; settings: cited from earlier work
[2] = tested on: rats; settings: cited from earlier work
[3] = tested on: mice; settings: cited from earlier work
[4] = biological target: T1, rat M1 (Rattus norvegicus, UniProt P08482); settings: reported M1 PAMs with adverse effect liability; cited from earlier work
T1 sequence (P08482 1-460): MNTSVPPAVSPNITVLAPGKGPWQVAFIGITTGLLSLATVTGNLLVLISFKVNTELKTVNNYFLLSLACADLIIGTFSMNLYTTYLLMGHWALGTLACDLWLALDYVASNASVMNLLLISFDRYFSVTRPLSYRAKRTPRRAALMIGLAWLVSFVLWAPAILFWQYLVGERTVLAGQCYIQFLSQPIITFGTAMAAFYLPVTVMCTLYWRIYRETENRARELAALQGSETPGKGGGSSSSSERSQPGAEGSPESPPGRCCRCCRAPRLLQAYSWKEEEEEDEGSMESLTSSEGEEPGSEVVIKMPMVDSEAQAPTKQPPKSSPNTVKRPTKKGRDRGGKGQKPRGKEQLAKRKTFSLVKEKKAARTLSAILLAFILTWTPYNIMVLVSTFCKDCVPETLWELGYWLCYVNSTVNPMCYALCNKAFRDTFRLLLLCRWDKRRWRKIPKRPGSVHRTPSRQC

[5] = tested on: rats; test: Contextual fear conditioning, risperidone-induced deficit; type: in vivo, rat; settings: 3 mg/kg i.p. alone
[6] = tested on: layer V medial prefrontal cortex fEPSPs; test: Extracellular field electrophysiology in layer V prelimbic mPFC slices; set-up: species or system mouse
Outline: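 Coronal prelimbic slices (400 μm) recovered in NMDG-HEPES solution (pH 7.3) for 8–10 min at 32 °C, then were perfused with ACSF at 2 mL/min and 30–32 °C. Layer V fEPSPs were evoked from layers II–III (200 μs, 0.05 Hz) or optically in ChR2-injected mice. Compound alone was bath-applied for 20 min. Alternatively, 10 μM compound was applied for 10 min, then with 3 μM OxoM for 10 min. Slope was measured 46–50 min after washout.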

[7] = biological target: T2, M1 (Homo sapiens, UniProt P11229); settings: cited from earlier work
T2 sequence (P11229 1-460): T1 sequence (P08482 1-460) with V5A, S254T, S309P, K320R, G337A, V413I

[8] = biological target: T2, M1; test: M1 PAM potency at increasing ACh concentration; type: cell-based; settings: read-out: M1 PAM potency

SMILES: Cc1ccc(Cc2cc3c(=O)n([C@H]4CCCC[C@@H]4O)cnc3c3ccccc23)cn1 [compound 2]
Agonist activity in the mouse PFC [1]: have agonist activity | Efficacy in rat novel object recognition (NOR) model [2]: failed to show efficacy | Behavioral convulsions, Racine scale ([3]; mice, develop rapidly and lasted 3 h): 4/5 | Displacement of [3H]-NMS [4]: weak to significant displacement

SMILES: Cc1nc2n(c(=O)c1CCN1CCC(c3noc4cc(F)ccc34)CC1)CCCC2 [risperidone, reference compound]
Effect on acquisition of contextual fear conditioning [5]: deficits in acquisition of contextual fear conditioning

SMILES: C[N+](C)(C)CCOC(N)=O [carbachol, reference compound]
LTD of layer V fEPSPs, agonist alone ([6]; 10 μM, electrically evoked): does not induce a significant long-term depression

SMILES: Cn1cc(-c2ccc(CN3Cc4ncccc4C3=O)c(F)c2)cn1 [VU0453595]
potency at M1 [7]: low micromolar range

SMILES: COc1ccc(Cn2cc(C(=O)O)c(=O)c3ccccc32)cc1 [compound 1]
Displacement of [3H]-NMS [4]: weak to significant displacement

SMILES: Cn1cc(-c2ccc(Cn3cc(C(=O)N[C@H]4CCCC[C@@H]4O)c4c(F)cc(F)cc43)cn2)cn1 [VU6004256]
Behavioral convulsions and cholinergic AEs ([3]; rodents): devoid of behavioral convulsions and cholinergic AEs

SMILES: C[N+](C)(C)CC#CCN1CCCC1=O [oxotremorine-M, reference compound]
LTD of layer V fEPSPs, agonist alone ([6]; 3 μM, optical stimulation of ventral hippocampal afferents): does not induce a significant LTD

EC50 ([8]; ACh concentration increased to EC70): 7 ± 1 nM | EC50 ([8]; very low level of ACh (~EC9)): 40 ± 6 nM
SMILES: Cc1cc2c(cc1Cc1ccc(-c3cocn3)cc1)C(=O)N([C@H]1CCOC[C@@H]1O)C2 [PF-06827443]
Agonist activity in the mouse PFC [1]: have agonist activity | Seizures in mice ([3]; mice): induced seizures in mice | Displacement of [3H]-NMS [4]: weak to significant displacement
